Measurements: ChEMBL document CHEMBL3621107, “Ring fusion strategy for synthesis and lead optimization of sulfur-substituted anthra[1,2-c][1,2,5]thiadiazole-6,11-dione derivatives as promising scaffold of antitumor agents” (Eur J Med Chem, 2015)

Columns and labels:
Type in all cases: functional
SF-539 = experiment: Cytotoxicity against human SF539 cells after 48 hrs by SRB assay; conditions: SF-539, 48 h
How it was run: (§1)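 Second-stage NCI-60 panel run by the NCI Developmental Therapeutics Program, covering nine tumour subpanels. Five concentrations were tested: 0.01, 0.1, 1, 10 and 100 μM. Percentage growth at each level was plotted against log10 drug concentration. GI50, TGI and LC50 were read from these dose-response curves. Subpanel MID values were divided into the full-panel MID to give selectivity ratios.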

IGROV-1 = experiment: Cytotoxicity against human IGROV1 cells after 48 hrs by SRB assay; conditions: IGROV-1, 48 h
How it was run: (§2)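 NCI-60 human tumour cell panel screen, second stage, run by the NCI Developmental Therapeutics Program. Compounds were tested at five concentrations (0.01, 0.1, 1, 10 and 100 μM). Percentage growth was plotted against log10 concentration for each cell line. GI50, TGI and LC50 were taken from these dose-response curves.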

NCI-H460 = experiment: Cytotoxicity against human NCI-H460 cells after 48 hrs by SRB assay; conditions: NCI-H460, 48 h; how it was run: as §1
PC-3 = experiment: Cytotoxicity against human PC3 cells after 48 hrs by SRB assay; conditions: PC-3, 48 h; how it was run: as §1
SN12C = experiment: Cytotoxicity against human SN12C cells after 48 hrs by SRB assay; conditions: for CC50: read-out: LC50 (the source's name); how it was run: as §1
OVCAR-8 = experiment: Cytotoxicity against human OVCAR8 cells after 48 hrs by SRB assay; conditions: OVCAR-8, 48 h; for CC50: read-out: LC50 (the source's name); how it was run: as §1
NCI-H522 = experiment: Cytotoxicity against human NCI-H522 cells after 48 hrs by SRB assay; conditions: NCI-H522, 48 h; how it was run: as §1
A549 = experiment: Cytotoxicity against human A549 cells after 48 hrs by SRB assay; conditions: A549, 48 h; how it was run: as §2
MOLT-4 = experiment: Cytotoxicity against human MOLT4 cells after 48 hrs by SRB assay; conditions: MOLT-4, 48 h; how it was run: as §1
COLO 205 = experiment: Cytotoxicity against human COLO205 cells after 48 hrs by SRB assay; conditions: COLO 205, 48 h; how it was run: as §2
[1] = Cytotoxicity against human prostate cancer cells assessed as growth inhibition after 48 hrs by SRB assay; conditions: Cancer cell lines
How it was run: (§3)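 Values come from the NCI-60 five-dose panel (0.01–100 µM). The subpanel MID is the mean GI50 over the lines of that tumour subpanel. The selectivity ratio is the full-panel MID divided by the subpanel MID; 3–6 is rated moderate and >6 high.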

[2] = Cytotoxicity against human ovarian cancer cells assessed as growth inhibition after 48 hrs by SRB assay; conditions: Cancer cell lines; how it was run: as §3
SK-OV-3 = experiment: Cytotoxicity against human SKOV3 cells after 48 hrs by SRB assay; conditions: SK-OV-3, 48 h; how it was run: as §1
HT-29 = experiment: Cytotoxicity against human HT-29 cells after 48 hrs by SRB assay; conditions: HT-29, 48 h; how it was run: as §2
T47D = experiment: Cytotoxicity against human T47D cells after 48 hrs by SRB assay
How it was run: (§4)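 NCI-60 five-dose study run by NCI DTP at 0.01, 0.1, 1, 10 and 100 µM. Percentage growth at each level was plotted against log10 concentration for each line, and GI50, TGI and LC50 were read from the dose-response curves.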

[3] = Cytotoxicity against human CNS cancer cells assessed as growth inhibition after 48 hrs by SRB assay; conditions: Cancer cell lines
How it was run: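 NCI-60 five-dose data (0.01–100 μM) were grouped by tumour subpanel. A subpanel mean (MID) of GI50 was computed for the CNS cancer lines. A selectivity ratio was obtained as full-panel MID divided by subpanel MID: 3–6 counts as moderate, >6 as high.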

SNB-75 = experiment: Cytotoxicity against human SNB75 cells after 48 hrs by SRB assay; conditions: SNB-75, 48 h; how it was run: as §4
RXF 393 = experiment: Cytotoxicity against human RXF393 cells after 48 hrs by SRB assay; conditions: RXF 393, 48 h; how it was run: as §1
TK-10 = experiment: Cytotoxicity against human TK10 cells after 48 hrs by SRB assay; conditions: TK-10, 48 h; how it was run: as §4
[4] = Cytotoxicity against human colon cancer cells assessed as growth inhibition after 48 hrs by SRB assay; conditions: Cancer cell lines; how it was run: as §3
UACC-257 = experiment: Cytotoxicity against human UACC257 cells after 48 hrs by SRB assay; conditions: UACC-257, 48 h; how it was run: as §4
NCI/ADR-RES = experiment: Cytotoxicity against human NCI/ADR-RES cells after 48 hrs by SRB assay; how it was run: as §1
SW-620 = experiment: Cytotoxicity against human SW620 cells after 48 hrs by SRB assay; conditions: SW-620, 48 h; how it was run: as §4
U-251 = experiment: Cytotoxicity against human U251 cells after 48 hrs by SRB assay; conditions: U-251, 48 h; how it was run: as §4
786-0 = experiment: Cytotoxicity against human 786-0 cells after 48 hrs by SRB assay; conditions: 786-0, 48 h; how it was run: as §2
SK-MEL-5 = experiment: Cytotoxicity against human SK-MEL-5 cells after 48 hrs by SRB assay; conditions: SK-MEL-5, 48 h; how it was run: as §1
[5] = Cytotoxicity against human renal cancer cells assessed as growth inhibition after 48 hrs by SRB assay; conditions: Cancer cell lines; how it was run: as §3
SR = experiment: Cytotoxicity against human SR cells after 48 hrs by SRB assay; how it was run: as §4
UO-31 = experiment: Cytotoxicity against human UO31 cells after 48 hrs by SRB assay; conditions: UO-31, 48 h; how it was run: as §4
UACC-62 = experiment: Cytotoxicity against human UACC62 cells after 48 hrs by SRB assay; conditions: UACC-62, 48 h; how it was run: as §4

O=C1c2ccccc2C(=O)c2c1cc(Sc1cccc(Cl)c1)c1nsnc21
GI50 (SF-539): 2.19 µM
LC50 (SF-539): 7.55 µM
TGI (SF-539): 4.07 µM
GI50 (IGROV-1): 2.07 µM
LC50 (IGROV-1): 26.7 µM
TGI (IGROV-1): 5.37 µM
GI50 (NCI-H460): 4.29 µM
LC50 (concentration killing 50% of cells) (NCI-H460): 75.8 µM
TGI (NCI-H460): 18.9 µM
GI50 (PC-3): 2.27 µM
LC50 (concentration killing 50% of cells) (PC-3): 69.9 µM
TGI (PC-3): 11.8 µM
GI50 (SN12C): 1.05 µM
TGI (SN12C): 2.58 µM
CC50 (SN12C): 6.35 µM
GI50 (OVCAR-8): 0.59 µM
TGI (OVCAR-8): 2.26 µM
CC50 (OVCAR-8): 6.81 µM
GI50 (NCI-H522): 1.84 µM
LC50 (concentration giving 50% net cell kill) (NCI-H522): 9.91 µM
TGI (NCI-H522): 4.26 µM
GI50 (A549): 6.66 µM
LC50 (concentration killing 50% of cells) (A549): 73.6 µM
TGI (A549): 24.4 µM
GI50 (MOLT-4): 0.64 µM
LC50 (MOLT-4): > 100 µM
TGI (MOLT-4): 3.27 µM
GI50 (COLO 205): 20 µM
LC50 (COLO 205): 61.3 µM
TGI (COLO 205): 35 µM
GI50 [1]: 2.27 µM
GI50 [2]: 1.52 µM
GI50 (SK-OV-3): 3.97 µM
LC50 (SK-OV-3): 34.8 µM
TGI (SK-OV-3): 12.1 µM
GI50 (HT-29): 20.1 µM
LC50 (HT-29): 100 µM
TGI (HT-29): 66.7 µM
GI50 (T47D): 1.29 µM
LC50 (concentration killing 50% of cells) (T47D): 8.72 µM
TGI (T47D): 3.35 µM
GI50 [3]: 4.47 µM
GI50 (SNB-75): 1.99 µM
LC50 (concentration killing 50% of cells) (SNB-75): 23.7 µM
TGI (SNB-75): 6.23 µM
GI50 (RXF 393): 2.15 µM
LC50 (concentration killing 50% of cells) (RXF 393): 10.9 µM
TGI (RXF 393): 4.7 µM
GI50 (TK-10): 5.31 µM
LC50 (concentration killing 50% of cells) (TK-10): 39.9 µM
TGI (TK-10): 14.8 µM
GI50 [4]: 10.5 µM
GI50 (UACC-257): 1.52 µM
LC50 (UACC-257): 6.54 µM
TGI (UACC-257): 3.15 µM
GI50 (NCI/ADR-RES): 0.5 µM
LC50 (concentration killing 50% of cells) (NCI/ADR-RES): > 100 µM
TGI (NCI/ADR-RES): 4.59 µM
GI50 (SW-620): 2.29 µM
LC50 (50% lethal concentration) (SW-620): 28.3 µM
TGI (SW-620): 5.21 µM
GI50 (U-251): 1.7 µM
LC50 (U-251): 9.39 µM
TGI (U-251): 4 µM
GI50 (786-0): 2.91 µM
LC50 (concentration killing 50% of cells) (786-0): 31.1 µM
TGI (786-0): 8.97 µM
GI50 (SK-MEL-5): 0.99 µM
LC50 (SK-MEL-5): 4.87 µM
TGI (SK-MEL-5): 2.21 µM
GI50 [5]: 3.81 µM
GI50 (SR): 2 µM
LC50 (SR): > 100 µM
TGI (SR): 8.09 µM
GI50 (UO-31): 1.78 µM
LC50 (UO-31): 9.73 µM
TGI (UO-31): 4.16 µM
GI50 (UACC-62): 1.6 µM
LC50 (UACC-62): 6.54 µM
TGI (UACC-62): 3.26 µM

CC(C)Sc1cc2c(c3nsnc13)C(=O)c1ccccc1C2=O
GI50 (SF-539): 1.73 µM
LC50 (SF-539): 7.14 µM
TGI (SF-539): 3.51 µM
GI50 (IGROV-1): 0.96 µM
LC50 (IGROV-1): 9.18 µM
TGI (IGROV-1): 3.01 µM
GI50 (NCI-H460): 2.02 µM
LC50 (concentration killing 50% of cells) (NCI-H460): 40.5 µM
TGI (NCI-H460): 8.33 µM
GI50 (PC-3): 0.25 µM
LC50 (concentration killing 50% of cells) (PC-3): 75.4 µM
TGI (PC-3): 1.38 µM
GI50 (SN12C): 0.66 µM
TGI (SN12C): 2.41 µM
CC50 (SN12C): 7.09 µM
GI50 (OVCAR-8): 0.49 µM
TGI (OVCAR-8): 2.37 µM
CC50 (OVCAR-8): 9.85 µM
GI50 (NCI-H522): 2.38 µM
LC50 (concentration giving 50% net cell kill) (NCI-H522): 9.96 µM
TGI (NCI-H522): 4.87 µM
GI50 (A549): 2.43 µM
LC50 (concentration killing 50% of cells) (A549): 51.4 µM
TGI (A549): 7.94 µM
GI50 (MOLT-4): 0.18 µM
LC50 (MOLT-4): > 100 µM
TGI (MOLT-4): 0.49 µM
GI50 (COLO 205): 13.3 µM
LC50 (COLO 205): 51 µM
TGI (COLO 205): 20.6 µM
GI50 [1]: 0.85 µM
GI50 [2]: 1.08 µM
GI50 (SK-OV-3): 2.9 µM
LC50 (SK-OV-3): 36.9 µM
TGI (SK-OV-3): 12.6 µM
GI50 (HT-29): 12.2 µM
LC50 (HT-29): 92.7 µM
TGI (HT-29): 33.6 µM
GI50 (T47D): 0.38 µM
LC50 (concentration killing 50% of cells) (T47D): 9.11 µM
TGI (T47D): 2.15 µM
GI50 [3]: 1.79 µM
GI50 (SNB-75): 0.52 µM
LC50 (concentration killing 50% of cells) (SNB-75): 23.9 µM
TGI (SNB-75): 3.95 µM
GI50 (RXF 393): 1.77 µM
LC50 (concentration killing 50% of cells) (RXF 393): 16.9 µM
TGI (RXF 393): 4.83 µM
GI50 (TK-10): 5.68 µM
LC50 (concentration killing 50% of cells) (TK-10): 87.6 µM
TGI (TK-10): 18 µM
GI50 [4]: 4.94 µM
GI50 (UACC-257): 0.57 µM
LC50 (UACC-257): 4.47 µM
TGI (UACC-257): 1.88 µM
GI50 (NCI/ADR-RES): 0.52 µM
LC50 (concentration killing 50% of cells) (NCI/ADR-RES): > 100 µM
TGI (NCI/ADR-RES): 3.2 µM
GI50 (SW-620): 0.43 µM
LC50 (50% lethal concentration) (SW-620): 11.7 µM
TGI (SW-620): 2.21 µM
GI50 (U-251): 1.48 µM
LC50 (U-251): 6.75 µM
TGI (U-251): 3.16 µM
GI50 (786-0): 2.75 µM
LC50 (concentration killing 50% of cells) (786-0): 34.9 µM
TGI (786-0): 8.14 µM
GI50 (SK-MEL-5): 1.29 µM
LC50 (SK-MEL-5): 5.23 µM
TGI (SK-MEL-5): 2.6 µM
GI50 [5]: 1.58 µM
GI50 (SR): 0.31 µM
LC50 (SR): 7.46 µM
TGI (SR): 1.19 µM
GI50 (UO-31): 1.16 µM
LC50 (UO-31): 11.9 µM
TGI (UO-31): 3.56 µM
GI50 (UACC-62): 1.35 µM
LC50 (UACC-62): 5.26 µM
TGI (UACC-62): 2.67 µM
